Data reported in PMC3149845 (The Journal of neuroscience : the official journal of the …, 2011).
Where a chain is given by its changes, count along the chain named. Entries after “also recorded” stand apart in the source; their conditions may differ. Peptide text beside a SMILES is read from it.

How the values were obtained:
[1] = target: T1, hTas1R2:I67S/D142E+hTas1R3 (Homo sapiens, UniProt Q8TE23, D142E/I67S); assay: Ca2+ mobilization, mutated human receptor; assay type: cell-based; conditions: for calcium response to sweetener: aspartame 10mM, neotame 1mM, sucralose 2 mM, compared with hTas1R2/hTas1R3; for response in dose-response experiment: versus hTas1R2+hTas1R3
T1 sequence (Q8TE23 20-839 I67S/D142E): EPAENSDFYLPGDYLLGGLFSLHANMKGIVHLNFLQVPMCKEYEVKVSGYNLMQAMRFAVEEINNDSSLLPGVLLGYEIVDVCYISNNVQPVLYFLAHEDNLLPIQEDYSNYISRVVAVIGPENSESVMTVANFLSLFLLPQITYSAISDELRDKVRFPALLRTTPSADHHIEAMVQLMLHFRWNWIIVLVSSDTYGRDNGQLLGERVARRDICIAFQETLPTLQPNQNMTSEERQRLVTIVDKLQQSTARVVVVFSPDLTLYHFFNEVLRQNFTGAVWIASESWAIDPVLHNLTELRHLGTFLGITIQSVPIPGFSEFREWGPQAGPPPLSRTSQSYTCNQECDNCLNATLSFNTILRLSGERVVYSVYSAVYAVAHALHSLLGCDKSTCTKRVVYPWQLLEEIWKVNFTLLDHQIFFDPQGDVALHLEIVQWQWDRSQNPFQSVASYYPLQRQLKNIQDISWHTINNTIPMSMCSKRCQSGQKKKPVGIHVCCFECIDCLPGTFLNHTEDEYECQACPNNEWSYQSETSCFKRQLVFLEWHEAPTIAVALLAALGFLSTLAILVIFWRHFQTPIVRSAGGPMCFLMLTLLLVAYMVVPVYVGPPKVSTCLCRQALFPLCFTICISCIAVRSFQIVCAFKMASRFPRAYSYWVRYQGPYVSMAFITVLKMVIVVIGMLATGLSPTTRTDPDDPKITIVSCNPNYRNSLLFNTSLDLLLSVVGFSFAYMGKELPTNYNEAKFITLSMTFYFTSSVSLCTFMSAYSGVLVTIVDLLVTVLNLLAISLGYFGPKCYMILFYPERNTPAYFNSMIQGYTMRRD
T1 sequence (Q7RTX0 21-852 partner): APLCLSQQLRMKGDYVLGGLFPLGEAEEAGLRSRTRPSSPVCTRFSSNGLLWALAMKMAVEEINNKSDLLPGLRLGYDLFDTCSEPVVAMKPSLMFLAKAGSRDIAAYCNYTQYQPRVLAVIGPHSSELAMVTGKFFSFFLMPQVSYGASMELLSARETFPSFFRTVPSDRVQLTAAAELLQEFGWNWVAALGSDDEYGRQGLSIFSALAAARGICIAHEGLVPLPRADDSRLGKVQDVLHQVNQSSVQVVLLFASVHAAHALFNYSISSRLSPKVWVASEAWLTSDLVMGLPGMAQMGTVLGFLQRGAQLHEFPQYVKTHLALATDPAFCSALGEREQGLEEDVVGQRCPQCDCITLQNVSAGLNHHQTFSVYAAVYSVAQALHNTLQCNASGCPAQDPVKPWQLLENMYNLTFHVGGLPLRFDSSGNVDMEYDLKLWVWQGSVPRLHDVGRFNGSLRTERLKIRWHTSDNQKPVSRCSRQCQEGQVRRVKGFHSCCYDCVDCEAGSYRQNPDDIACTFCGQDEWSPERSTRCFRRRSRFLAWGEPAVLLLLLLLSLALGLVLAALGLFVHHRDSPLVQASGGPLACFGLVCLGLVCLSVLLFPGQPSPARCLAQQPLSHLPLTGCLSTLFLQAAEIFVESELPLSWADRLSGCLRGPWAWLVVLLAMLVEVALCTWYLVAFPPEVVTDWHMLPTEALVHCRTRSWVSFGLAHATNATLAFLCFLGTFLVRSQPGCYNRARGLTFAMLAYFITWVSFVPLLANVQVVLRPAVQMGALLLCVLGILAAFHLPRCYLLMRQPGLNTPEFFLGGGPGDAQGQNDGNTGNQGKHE

hTas1R2/smTas1R3 = target: T2, hTas1R2/smTas1R3 (Homo sapiens, UniProt Q8TE23); assay: Ca2+ mobilization, mismatched receptor; assay type: cell-based, human/squirrel monkey; conditions: aspartame 10mM, neotame 1mM, sucralose 2 mM, D-tryptophan 5mM, sucrose 150mM; vs control / wild type human receptor
T2 sequence (Q8TE23 20-839): T1 sequence (Q8TE23 20-839 I67S/D142E) with S48I, E123D
In short: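 Transfected HEK293E cells (50,000/well; 0.06 μg Tas1R plasmid and 0.06 μg Gα16-gust44 per well) were medium-changed at 20 h, then loaded after 24 h with 3 μM Fluo-4 AM in HBSS/20 mM HEPES for 1 h. Tastant added 30 s into scan; fluorescence (ex 488/em 525 nm) read every 2 s for 150 s. ΔF/F normalized to the hTas1R2/hTas1R3 sucralose response; three independent experiments; unpaired t test.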

hTas1R2:D142E+hTas1R3 = hTas1R2:D142E+hTas1R3 (Homo sapiens, UniProt Q8TE23, D142E); assay: Ca2+ mobilization, mutated human receptor; assay type: cell-based; conditions: aspartame 10mM, neotame 1mM, sucralose 2 mM; compared with hTas1R2/hTas1R3
In short: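 HEK293E cells grown at 37°C in Opti-MEM with 5% FBS and seeded at 50,000/well. Cells co-lipofected with Tas1R plasmids and Gα16-gust44 (0.06 μg each per well); medium changed at 20 h, assayed 24 h later. Cells loaded 1 h with Fluo-4 AM in HEPES-buffered HBSS. Tastant added at 30 s; fluorescence (ex 488/em 525 nm) read every 2 s for 150 s more. ΔF/F normalised to human receptor maximal sucralose response; mean ± SEM, three independent experiments.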

[2] = ΔF/F normalized to maximum response of hTas1R2/hTas1R3 to neotame

Chain of hTas1R2:D142E+hTas1R3 (Q8TE23 20-839 D142E, one chain of several): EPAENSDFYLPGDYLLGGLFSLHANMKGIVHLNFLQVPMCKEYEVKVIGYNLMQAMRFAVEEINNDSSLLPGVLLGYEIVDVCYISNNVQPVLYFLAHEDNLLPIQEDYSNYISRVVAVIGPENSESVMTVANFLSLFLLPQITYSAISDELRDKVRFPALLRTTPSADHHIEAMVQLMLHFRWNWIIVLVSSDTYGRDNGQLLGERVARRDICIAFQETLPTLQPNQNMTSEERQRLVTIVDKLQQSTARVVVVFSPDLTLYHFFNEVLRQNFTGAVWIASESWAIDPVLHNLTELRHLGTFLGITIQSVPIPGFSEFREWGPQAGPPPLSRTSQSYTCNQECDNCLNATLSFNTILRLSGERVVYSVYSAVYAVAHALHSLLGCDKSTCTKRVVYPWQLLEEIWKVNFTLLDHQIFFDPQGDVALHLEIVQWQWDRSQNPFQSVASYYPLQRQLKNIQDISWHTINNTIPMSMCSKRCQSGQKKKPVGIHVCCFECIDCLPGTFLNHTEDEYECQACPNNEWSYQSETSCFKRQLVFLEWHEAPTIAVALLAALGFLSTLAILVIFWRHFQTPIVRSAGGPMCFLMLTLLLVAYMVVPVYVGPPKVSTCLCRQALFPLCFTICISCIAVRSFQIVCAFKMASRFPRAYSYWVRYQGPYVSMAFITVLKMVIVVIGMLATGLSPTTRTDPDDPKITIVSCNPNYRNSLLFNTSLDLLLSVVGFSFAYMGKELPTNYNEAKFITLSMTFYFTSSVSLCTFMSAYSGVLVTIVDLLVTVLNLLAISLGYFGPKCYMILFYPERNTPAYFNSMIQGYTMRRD

Compound | calcium response to sweetener [1] | response in dose-response experiment ([1]; dose-response) | calcium response to sweetener (hTas1R2/smTas1R3) | calcium response to sweetener (hTas1R2:D142E+hTas1R3) | EC50 ([1]; HEK293E cells with Gα16-gust44, dose-response, calcium mobilization) | Bottom (B) of sigmoid dose-response fit [1, 2] | Top (T) of sigmoid dose-response fit [1, 2]
COC(=O)[C@H](Cc1ccccc1)NC(=O)[C@@H](N)CC(=O)O [aspartame, L-α-aspartly-L-phenylalanine methyl ester] (H-Asp-Phe-OMe) | abolition | no responses | able to respond; also recorded: reduced responses | almost abolished; also recorded: abolishes the activity | – | – | –
OC[C@H]1O[C@H](O[C@]2(CCl)O[C@H](CCl)[C@@H](O)[C@@H]2O)[C@H](O)[C@@H](O)[C@H]1Cl [sucralose] | – | – | reduced responses | – | – | – | –
COC(=O)[C@H](Cc1ccccc1)NC(=O)[C@H](CC(=O)O)NCCC(C)(C)C [neotame] | significant reduction | weaker responses | able to respond | significantly decreased | 4.7 mM | −1.772 | 51.81
